Key:
Substance-P receptor = Substance-P receptor (Homo sapiens, UniProt P25103); assay: Displacement of [3H]substance P from human NK1 receptor expressed in CHO cells; type: cell-based
[1] = molecular target: Substance-P receptor (Rattus norvegicus) (UniProt P14600); assay: Displacement of [3H]substance P from rat NK1 receptor expressed in CHO cells; type: cell-based
[2] = Lipophilicity, log D at pH 7.4; type: physicochemical; details: buffer
How it was run: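 2 mg peptide in 500 µL 0.05 M HEPES/0.1 M NaCl, pH 7.4, shaken with 500 µL 1-octanol for 12 h at rt. Phases separated by centrifugation and each phase analysed by HPLC at 230 nm.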

[3] = molecular target: Substance-P receptor (Rattus norvegicus) (UniProt P14600); assay: Displacement of [3H]substance P from rat NK1 receptor expressed in CHO cells at 1 uM; type: cell-based
[4] = molecular target: Substance-P receptor (Cavia porcellus) (UniProt P30547); assay: Antagonist activity at NK1 receptor in Hartley guinea pig isolated ileum assessed as inhibition of substance P-induced muscle contraction; type: functional, tissue-based
Substance-P receptor (Cavia porcellus), sequence (P30547 whole entry): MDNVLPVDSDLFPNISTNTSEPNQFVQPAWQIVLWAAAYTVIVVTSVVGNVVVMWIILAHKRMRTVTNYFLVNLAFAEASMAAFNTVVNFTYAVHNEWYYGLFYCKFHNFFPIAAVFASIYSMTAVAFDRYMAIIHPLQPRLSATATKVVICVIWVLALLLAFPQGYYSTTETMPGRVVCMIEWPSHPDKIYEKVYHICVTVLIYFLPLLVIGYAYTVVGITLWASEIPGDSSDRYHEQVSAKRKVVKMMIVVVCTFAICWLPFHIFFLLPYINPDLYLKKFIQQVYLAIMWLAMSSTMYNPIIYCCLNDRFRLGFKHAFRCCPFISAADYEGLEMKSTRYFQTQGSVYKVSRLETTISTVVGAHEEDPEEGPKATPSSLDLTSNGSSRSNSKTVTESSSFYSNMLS
How it was run: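 Guinea pig ileum LMMP preparation in 1 µM naloxone. Full substance P concentration–response curves run with and without test compound; maximal substance P peak taken as 100%. Ke is the antagonist concentration that halves substance P activity, from at least four tissues.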

Substance-P receptor (Rattus norvegicus), sequence (P14600 whole entry): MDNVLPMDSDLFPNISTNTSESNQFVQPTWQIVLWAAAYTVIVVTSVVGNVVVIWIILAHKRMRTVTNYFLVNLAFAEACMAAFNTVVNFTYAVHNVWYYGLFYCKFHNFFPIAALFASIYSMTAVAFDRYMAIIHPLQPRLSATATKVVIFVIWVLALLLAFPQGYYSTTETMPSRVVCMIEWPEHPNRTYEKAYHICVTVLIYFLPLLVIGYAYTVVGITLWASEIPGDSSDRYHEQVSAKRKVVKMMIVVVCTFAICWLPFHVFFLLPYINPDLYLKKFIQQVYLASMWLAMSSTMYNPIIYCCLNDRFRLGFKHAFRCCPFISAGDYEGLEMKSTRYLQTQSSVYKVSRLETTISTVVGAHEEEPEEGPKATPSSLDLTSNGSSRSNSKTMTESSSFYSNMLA
Substance-P receptor, sequence (P25103 whole entry): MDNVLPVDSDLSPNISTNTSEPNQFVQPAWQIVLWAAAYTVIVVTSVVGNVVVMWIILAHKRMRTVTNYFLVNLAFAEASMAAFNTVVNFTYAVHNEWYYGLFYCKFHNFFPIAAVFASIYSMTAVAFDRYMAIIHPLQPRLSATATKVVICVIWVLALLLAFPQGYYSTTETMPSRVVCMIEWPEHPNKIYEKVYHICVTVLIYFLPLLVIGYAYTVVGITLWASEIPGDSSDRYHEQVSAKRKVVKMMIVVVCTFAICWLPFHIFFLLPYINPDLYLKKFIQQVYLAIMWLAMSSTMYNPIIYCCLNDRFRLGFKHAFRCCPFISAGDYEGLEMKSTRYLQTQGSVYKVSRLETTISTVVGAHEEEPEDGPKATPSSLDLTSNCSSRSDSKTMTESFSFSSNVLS

SMILES | logIC50 (Substance-P receptor) | logIC50 [1] | logD [2] | inhibition [3] [%] | Ke [4] [nM] | Ki (Substance-P receptor) [nM]
CC(C)C[C@H](NC(=O)[C@@H]1CCCN1C(=O)[C@H](Cc1ccccc1)NC(=O)CNC(=O)[C@@H](C)NC(=O)[C@@H](N)Cc1ccc(O)cc1)C(=O)N[C@@H](Cc1c[nH]c2ccccc12)C(=O)N(C)Cc1cc(C(F)(F)F)cc(C(F)(F)F)c1 | -8.5 | -7.7 |  |  |  | 
CC(C)C[C@H](NC(=O)[C@@H]1CCCN1C(=O)[C@H](Cc1ccccc1)NC(=O)CNC(=O)[C@@H](C)NC(=O)[C@@H](N)Cc1ccc(O)cc1)C(=O)N[C@@H](Cc1c[nH]c2ccccc12)C(=O)N(C)Cc1ccccc1 | -8.5 |  | 3.5 | 33 |  | 
CC(C)C[C@H](NC(=O)[C@@H]1CCCN1C(=O)[C@H](Cc1ccccc1)NC(=O)CNC(=O)[C@@H](C)NC(=O)[C@@H](N)Cc1ccc(O)cc1)C(=O)N[C@@H](Cc1c[nH]c2ccccc12)C(=O)NCc1ccccc1 | -7.5 |  | 3.3 | 30 | 26 | 
CC(C)C[C@H](NC(=O)[C@@H]1CCCN1C(=O)[C@H](Cc1ccccc1)NC(=O)CNC(=O)[C@@H](C)NC(=O)[C@@H](N)Cc1ccc(O)cc1)C(=O)N[C@@H](Cc1c[nH]c2ccccc12)C(=O)OCc1ccccc1 | -6.7 | -6.1 | 3.8 |  |  | 
CC(C)C[C@H](NC(=O)[C@@H]1CCCN1C(=O)[C@H](Cc1ccccc1)NC(=O)CNC(=O)[C@@H](C)NC(=O)[C@@H](N)Cc1ccc(O)cc1)C(=O)N[C@@H](Cc1c[nH]c2ccccc12)C(=O)NCc1cc(C(F)(F)F)cc(C(F)(F)F)c1 | -8.9 | -7 |  |  |  | 
CC(C)C[C@H](NC(=O)[C@@H]1CCCN1C(=O)[C@H](Cc1ccccc1)NC(=O)CNC(=O)[C@@H](C)NC(=O)[C@@H](N)Cc1ccc(O)cc1)C(=O)N[C@@H](Cc1c[nH]c2ccccc12)C(=O)OCc1cc(C(F)(F)F)cc(C(F)(F)F)c1 | -10 | -8.3 |  |  | 3.6 | 0.046

From ChEMBL document CHEMBL1143135, “A structure-activity relationship study and combinatorial synthetic approach of C-terminal modified bifunctional peptides that are delta/mu opioid receptor agonists and neurokinin 1 receptor antagonists” (J Med Chem, 2008)
